Screening data deposited in PubChem by Broad Institute.
Shown is part of a subset that was picked to be rich in hits.
GSK3beta inhib: human GSK3beta kinase inhibitors, primary screen, biochemical, cell-free homogeneous, HTS. Glycogen synthase kinase-3 beta (Homo sapiens), P49841. GST-GSK3beta kinase, ADP-Glo luminescence, 60 min; stronger effect = lower value. activity score (negative = inhibition), % at 10 µM. hit rate 0.038% among 300,000. AID 2097, 2009;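 active = more than half of replicate wells score below -50%, meaning over 50% inhibition versus plate controls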;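 also: 0% = median DMSO wells and -100% = median GW8510 positive control wells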
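Test system: GST-fused GSK3beta enzyme, cell-free | Quantity: 1.6 ng GST-GSK3beta enzyme per well | Reagent: 25 µM ATP with peptide substrate | Schedule: 60 min enzyme reaction, room temperature | Signal: Luminescent ADP-Glo measurement of ADP formed | Read-out basis: Score relative to plate controls | Control set: DMSO and 20 µM GW8510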
GSK3 alpha inh: blockers of GSK3A enzyme activity – biochemical, luminescence, cell-free homogeneous, HTS, primary screen | AID 2650, 2010 | hit rate 0.1% among 320,000 | inhibition, % at 10 µM | Glycogen synthase kinase-3 alpha (Homo sapiens), P49840 | GSK-3 alpha kinase, ADP-Glo luminescence, 60 min;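 active = more than half of replicates show inhibition above 20%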;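 also: GST-tagged GSK-3 alpha with peptide substrate and 25 µM ATP; 0% = DMSO neutral wells and 100% = GW8510 positive control wells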
Target sequence (P49840 whole entry, looked up): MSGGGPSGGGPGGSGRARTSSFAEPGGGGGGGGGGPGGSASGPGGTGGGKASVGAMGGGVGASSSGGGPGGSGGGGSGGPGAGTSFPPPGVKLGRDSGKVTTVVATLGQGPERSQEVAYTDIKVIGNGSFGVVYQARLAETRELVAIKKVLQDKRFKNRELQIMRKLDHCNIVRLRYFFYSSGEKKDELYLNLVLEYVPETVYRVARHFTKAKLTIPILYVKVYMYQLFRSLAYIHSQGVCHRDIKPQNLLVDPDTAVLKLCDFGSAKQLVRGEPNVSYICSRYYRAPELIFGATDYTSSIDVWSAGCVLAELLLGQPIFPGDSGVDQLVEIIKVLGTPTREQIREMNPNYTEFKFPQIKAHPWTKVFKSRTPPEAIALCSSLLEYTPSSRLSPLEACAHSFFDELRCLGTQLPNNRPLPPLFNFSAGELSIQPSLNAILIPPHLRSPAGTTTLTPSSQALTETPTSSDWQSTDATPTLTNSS
DYRK1A inh: rat Dyrk1A kinase inhibitors, primary screen, biochemical, single point, plate reader | Dual specificity tyrosine-phosphorylation-regulated kinase 1A (Rattus norvegicus), Q63470 | ADP-Glo luminescence, NFATc1 peptide | inhibition, % at 12.5 µM | hit rate 0.43% among 310,000 | AID 504441, 2011; in the data active = inhibition above about 50%;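 also: plate controls were vehicle with enzyme for no effect and no enzyme for full effect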
STK33 inh: inhibitors of purified STK33 kinase, primary screen, biochemical, ADP-Glo luminescence, homogeneous, cell-free | Serine/threonine-protein kinase 33 (Homo sapiens), Q9BYT3 | MBP phosphorylation | inhibition, % at 10 µM | hit rate 0.073% among 320,000;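 active = inhibition at or above 25%, using the most active replicate where run in duplicate; inactive = inhibition below 25%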
CDK5 inh: inhibitors of human CDK5/p35 kinase, primary screen, biochemical, single concentration. inhibition, % at 10 µM. Recombinant CDK5/p35, ADP-Glo luminescence, 60 min. Cyclin-dependent kinase 5 (Homo sapiens) + Cyclin-dependent kinase 5 activator 1 (Homo …. AID 488839, 2010. hit rate 0.01% among 330,000;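 active = highest replicate inhibition of at least 50% and at least 75% of replicates reaching 50%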;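 also: plate controls were DMSO neutral control for no effect and GW8510 at 10 µM for full effect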
ADP-Glo artifact: ADP-Glo luciferase interference without Dyrk1A, dose response, artefact control for Dyrk1A inhibitor project, biochemical, luminescence, cherry-pick, set 02. AID 588348, 2011. ADP-Glo luciferase artifact assay, no Dyrk1A. AC50, µM (series often up to 12 µM), for the others: top-dose activity change, negative = inhibition. shares compounds with DYRK1A inh. 1,300 tested, under 10 active;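 active = fitted half-maximal dose AC50 no more than ten times the top valid tested dose, with luminescence dropping as dose rises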
Active calls of the source: *.

`NC(=O)N/N=C1\c2ccccc2-c2c(C(N)=O)cccc21` gave GSK3beta inhib 2, GSK3 alpha inh 5, DYRK1A inh 51*, STK33 inh 8, CDK5 inh 0 and ADP-Glo artifact 10%.
`O=C(CSc1nc2[nH]ncc2c(=O)n1-c1ccccc1)NCc1cccs1` gave GSK3beta inhib -3, GSK3 alpha inh 5, DYRK1A inh -5, STK33 inh 0 and CDK5 inh 1.
`CCCCCCCCCCOC(=O)Cn1c(COc2ccccc2)[n+](C)c2ccccc21` gave GSK3beta inhib -19, GSK3 alpha inh 23, DYRK1A inh -1, STK33 inh 11 and CDK5 inh 1.
For COc1ccc(-c2cc(=O)c3c(O)cc(O)cc3o2)cc1 the results were GSK3 alpha inh 0, DYRK1A inh -1, STK33 inh 0 and CDK5 inh -2.
O=C1CCCc2c1[nH]c1ccccc21 was read as GSK3beta inhib -1, GSK3 alpha inh 0, DYRK1A inh 29, STK33 inh 2 and CDK5 inh 0.
`O/N=C/c1cn(-c2ccccc2)nc1-c1cccnc1` gave GSK3beta inhib -29, GSK3 alpha inh 71*, DYRK1A inh 0, STK33 inh 0 and CDK5 inh 1.
`N#Cc1ccc(CSc2nnc(-c3ccncc3)o2)cc1` gave GSK3beta inhib 0, GSK3 alpha inh 17, DYRK1A inh 2, STK33 inh 2 and CDK5 inh -2.
COc1ccccc1NC(=O)CN1CCN(CC(=O)Nc2ccc(F)cc2F)CC1 was read as GSK3beta inhib 0, DYRK1A inh -3 and CDK5 inh 1.
Screening CC(=O)Nc1cccc(NC(=O)c2cc3ccccc3o2)c1 returned GSK3beta inhib -1, GSK3 alpha inh -1, DYRK1A inh 53*, STK33 inh 5, CDK5 inh 2 and ADP-Glo artifact 4%.
For CC(C)CNc1ncnc2[nH]ncc12 the results were DYRK1A inh 17 and CDK5 inh 2.
For Oc1ccccc1N=Cc1c(O)ccc2ccccc12 the results were GSK3beta inhib 0, DYRK1A inh -1 and CDK5 inh 0.
COc1ccc(S(=O)(=O)N(C)CC(=O)NCCCN2CCOCC2)cc1C was read as DYRK1A inh 6 and CDK5 inh -1.
`COCCCN(C(C)=O)c1nc(-c2ccc(OC)cc2)cs1` gave GSK3beta inhib -4, GSK3 alpha inh 0, DYRK1A inh 76*, STK33 inh -1, CDK5 inh -3 and ADP-Glo artifact 7%.
O=c1ccc2cc3c([nH]c4ccc(Br)cc43)oc-2c1O was read as GSK3beta inhib 2, GSK3 alpha inh 12, DYRK1A inh 71*, STK33 inh 39* and CDK5 inh 12.
`CC1(C)C2CCC1(C)C(SC(=N)N)C2` (stereo unspecified) gave DYRK1A inh -1 and CDK5 inh 1.
Screening c1ccc2c3c([nH]c2c1)-c1[nH]ncc1CC3 returned GSK3beta inhib 0, GSK3 alpha inh 36, DYRK1A inh 56*, STK33 inh 32*, CDK5 inh 8 and ADP-Glo artifact 10%.
CSc1ccc(/C=C/C(=O)OCC(=O)N2CCN(c3ccccc3)CC2)cc1 was read as DYRK1A inh -6 and CDK5 inh 1.
For Cc1cc([N+](=O)[O-])nn1Cc1ccccc1F the results were GSK3beta inhib 2, GSK3 alpha inh -3, DYRK1A inh 51*, STK33 inh 0, CDK5 inh 0 and ADP-Glo artifact 12%.
